Data reported in ChEMBL document CHEMBL4725241, “Discovery of BMS-986235/LAR-1219: A Potent Formyl Peptide Receptor 2 (FPR2) Selective Agonist for the Prevention of Heart Failure” (J Med Chem, 2020).
Calls of active or inactive are those of the source. The calls are words filed in the database; no cut-off is given here.

Tests used:
fMet-Leu-Phe receptor = target: T1, fMet-Leu-Phe receptor (Homo sapiens, UniProt P21462); assay: Agonist activity at human FPR1 expressed in HEK 293 cells co-expressing Galpha15 measured every 1.5 sec for 80 sec by Fluo-4 NW staining based scanning fluorometric method; assay type: cell-based, HEK293
T1 sequence (P21462 whole entry): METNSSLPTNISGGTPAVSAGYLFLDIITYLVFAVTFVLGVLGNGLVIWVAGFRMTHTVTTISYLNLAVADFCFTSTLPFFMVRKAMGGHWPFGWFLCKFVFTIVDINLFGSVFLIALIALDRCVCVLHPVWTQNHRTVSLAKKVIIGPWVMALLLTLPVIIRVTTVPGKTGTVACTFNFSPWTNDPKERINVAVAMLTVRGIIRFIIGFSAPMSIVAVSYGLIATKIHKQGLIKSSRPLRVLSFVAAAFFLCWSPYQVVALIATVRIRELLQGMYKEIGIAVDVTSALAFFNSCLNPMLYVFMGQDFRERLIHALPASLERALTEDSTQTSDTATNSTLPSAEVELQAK

[1] = target: T2, N-formyl peptide receptor 2 (Homo sapiens, UniProt P25090); assay: Agonist activity at human FPR2 expressed in HEK 293 cells co-expressing Galpha15 measured every 1.5 sec for 80 sec by Fluo-4 NW staining based scanning fluorometric method; assay type: cell-based, HEK293
T2 sequence (P25090 whole entry): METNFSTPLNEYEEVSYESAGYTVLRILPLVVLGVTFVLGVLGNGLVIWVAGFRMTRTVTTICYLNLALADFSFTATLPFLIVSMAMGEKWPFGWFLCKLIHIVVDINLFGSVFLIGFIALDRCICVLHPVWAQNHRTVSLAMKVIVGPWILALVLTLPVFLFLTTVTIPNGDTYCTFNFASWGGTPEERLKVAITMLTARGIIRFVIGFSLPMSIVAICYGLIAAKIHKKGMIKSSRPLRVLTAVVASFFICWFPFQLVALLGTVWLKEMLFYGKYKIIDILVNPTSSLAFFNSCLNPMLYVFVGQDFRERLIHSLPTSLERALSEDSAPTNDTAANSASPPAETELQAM
How it was run: (§1)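 HEK293 cells were transiently co-transfected with FPR plus Gα15 (Lipofectamine 2000), then reseeded after 24 h on poly-D-lysine plates and grown one more day. Cells were loaded with Fluo-4 NW for 45 min at 37°C. Compound was added and fluorescence (ex 485/em 525 nm) read for 80 s at 1.5 s intervals. Response = maximal peak minus basal.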

[2] = In vivo […] in mouse assessed as reduction in LPS-induced neutrophil infiltration in BALF cells at 1 mg/kg, po relative to control; assay type: functional
How it was run: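 Mice were given LPS and dosed orally at 1 mg/kg. Neutrophils in BALF were counted, and percent inhibition was calculated.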

Cytochrome P450 3A4 = Cytochrome P450 3A4 (Homo sapiens, UniProt P08684); assay: Inhibition of recombinant human CYP3A4; assay type: ADME
[3] = target: T3, Formyl peptide receptor 2 (Mus musculus, UniProt O88536); assay: Agonist activity at mouse FPR2 expressed in HEK 293 cells co-expressing Galpha15 measured every 1.5 sec for 80 sec by Fluo-4 NW staining based scanning fluorometric method; assay type: cell-based, HEK293; how it was run: as §1
T3 sequence (O88536 whole entry): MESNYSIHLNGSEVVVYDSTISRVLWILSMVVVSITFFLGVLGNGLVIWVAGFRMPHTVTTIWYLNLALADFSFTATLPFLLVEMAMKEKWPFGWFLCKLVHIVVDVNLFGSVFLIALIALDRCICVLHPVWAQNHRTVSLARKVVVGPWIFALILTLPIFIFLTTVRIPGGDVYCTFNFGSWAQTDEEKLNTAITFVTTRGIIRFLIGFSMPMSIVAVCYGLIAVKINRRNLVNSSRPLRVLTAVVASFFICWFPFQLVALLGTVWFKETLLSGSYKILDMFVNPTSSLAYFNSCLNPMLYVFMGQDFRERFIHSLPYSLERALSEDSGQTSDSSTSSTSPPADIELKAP

Mus musculus [4] = assay: Cardioprotective activity in C57BL/6 mouse model of LAD coronary artery ligation-induced myocardial infarction assessed as reduction in heart weight at 100 mg/kg, po and measured after 28 days; assay type: functional, organism-based; settings: time 28.0 day
How it was run: (§2)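 Male C57BL/6 mice (10-12 weeks) underwent permanent LAD ligation. Captopril was given in drinking water (~100 mg/kg/day). Endpoints were taken at 28 days post-MI, with histomorphometry of LV cross sections for scar length.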

Mus musculus [5] = assay: Cardioprotective activity in C57BL/6 mouse model of LAD coronary artery ligation-induced myocardial infarction assessed as reduction in LV chamber area at 100 mg/kg, po and measured after 28 days; assay type: functional, organism-based; settings: time 28.0 day; how it was run: as §2
Mus musculus [6] = assay: Cardioprotective activity in C57BL/6 mouse model of LAD coronary artery ligation-induced myocardial infarction assessed as reduction in scar length at 0.3 mg/kg, po and measured after 28 days relative to control; assay type: functional, organism-based; settings: time 28.0 day
How it was run: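 Male C57BL/6 mice (10-12 weeks) underwent permanent LAD ligation under ketamine/xylazine, with shams having an untightened suture. Compound (0.3 mg/kg/d) or vehicle was given by oral gavage once daily (5 mL/kg) from post-MI day 4 for 24 days. Endpoints were taken at 28 days post-MI; scar length was quantified from LV cross sections.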

Chain of Cytochrome P450 3A4 (P08684 whole entry): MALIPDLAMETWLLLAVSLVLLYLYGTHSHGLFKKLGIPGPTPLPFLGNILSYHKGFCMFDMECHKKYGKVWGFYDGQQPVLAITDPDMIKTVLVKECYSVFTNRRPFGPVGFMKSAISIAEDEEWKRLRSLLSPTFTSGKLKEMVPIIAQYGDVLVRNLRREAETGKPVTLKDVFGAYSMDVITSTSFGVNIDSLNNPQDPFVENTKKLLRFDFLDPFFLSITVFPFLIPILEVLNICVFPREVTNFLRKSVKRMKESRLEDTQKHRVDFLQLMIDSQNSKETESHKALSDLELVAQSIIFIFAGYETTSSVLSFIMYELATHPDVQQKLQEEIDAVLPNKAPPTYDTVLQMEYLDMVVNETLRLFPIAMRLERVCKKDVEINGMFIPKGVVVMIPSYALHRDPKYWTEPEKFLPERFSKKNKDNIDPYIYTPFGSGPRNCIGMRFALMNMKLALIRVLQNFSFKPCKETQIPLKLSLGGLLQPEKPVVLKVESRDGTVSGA

EC50 (fMet-Leu-Phe receptor) [nM] | EC50 [1] [nM] | SMILES | further results
> 10000 | 3.6 | COc1ccc(CC(NC(=O)Nc2ccc(Cl)cc2)C(N)=O)cc1 (racemic) | 
190 |  | COc1cnc([C@@H]2CNC(=O)[C@H]2NC(=O)Nc2ccc(F)cc2)c(F)c1 | 
40000 | 9.7 | N#Cc1cc(F)c([C@@H]2CNC(=O)[C@H]2NC(=O)Nc2ccc(F)cc2)c(F)c1 | 
 | 43 | COc1cc(F)c([C@@H]2CNC(=O)[C@H]2NC(=O)Nc2ccccc2F)c(F)c1 | 
 | 0.9 | COc1ccc([C@@H]2CNC(=O)[C@H]2NC(=O)Nc2ccc(F)cc2)cc1F | 
 | 1.4 | CNc1cc(F)c([C@@H]2CNC(=O)[C@H]2NC(=O)Nc2ccc(F)cc2)c(F)c1 | 
3000 |  | COc1cc(F)c([C@@H]2CNC(=O)[C@H]2NC(=O)Nc2cc3ccccc3s2)c(F)c1 | 
 | 0.91 | COc1ccc([C@@H]2CNC(=O)[C@@H]2NC(=O)Nc2ccc(Cl)cc2)cc1 (racemic) | 
280 | 0.14 | COc1cc(F)c([C@@H]2CNC(=O)[C@H]2NC(=O)Nc2ccc(F)cc2)c(F)c1 | inhibition in vivo at 1 mg/kg [2]: 97%; IC50 (Cytochrome P450 3A4): > 20000 nM; EC50 [3]: 1.5 nM
 |  | C[C@H](CS)C(=O)N1CCC[C@H]1C(=O)O | Activity (Mus musculus [4]): Active; Activity (Mus musculus [5]): Active; Activity (Mus musculus [6]): inactive
17 |  | COc1cc(F)c([C@@H]2CNC(=O)[C@H]2NC(=O)Nc2ccc(F)cc2)cc1F | 
290 |  | COc1cc(F)c([C@@H]2CNC(=O)[C@H]2NC(=O)Nc2cc(C)ns2)c(F)c1 | 
 | 31 | COc1ccc(CC(NC(=O)Nc2ccc(Cl)cc2)C(=O)O)cc1 (racemic) | 
40 | 0.05 | COc1cc(F)c([C@@H]2CNC(=O)[C@H]2NC(=O)Nc2ccc(Cl)c(O)c2)c(F)c1 | 
96 | 0.19 | COc1cc(F)c([C@@H]2CNC(=O)[C@H]2NC(=O)Nc2ccc(Br)cc2)c(F)c1 | 
29 | 3.1 | O=C(Nc1ccc(F)cc1)N[C@@H]1C(=O)NC[C@H]1c1ccc(Cl)cc1F | 
 | 2 | COc1cc(F)c([C@@H]2CNC(=O)[C@H]2NC(=O)Nc2ccc(C)cc2)c(F)c1 | 
 | 0.9 | COc1ccc(C2CNC(=O)C2NC(=O)Nc2ccc(Cl)cc2)cc1 (single isomer, unassigned; (+)) | 
72 | 0.087 | COc1cc(F)c([C@@H]2CNC(=O)[C@H]2NC(=O)Nc2ccc(F)c(O)c2)c(F)c1 | 
820 |  | COc1cc(F)c([C@@H]2CNC(=O)[C@H]2NC(=O)Nc2ccc(F)c(F)c2)c(F)c1 | inhibition in vivo at 1 mg/kg [2]: 4.9%; IC50 (Cytochrome P450 3A4): > 20000 nM; EC50 [3]: 8.5 nM
 | 0.085 | COc1ccc([C@@H]2CNC(=O)[C@H]2NC(=O)Nc2ccc(F)cc2)cc1 | 

EC50 (fMet-Leu-Phe receptor) [nM] | EC50 [1] [nM] | SMILES | further results
 | 1.6 | COc1ccc([C@@H]2CNC(=O)[C@H]2NC(=O)Nc2ccc(F)cc2)c(C)c1 | 
 | 0.11 | COc1ccc([C@@H]2CCNC(=O)[C@H]2NC(=O)Nc2ccc(Cl)cc2)cc1 (racemic) | 
> 10000 | > 100 | COc1ccc([C@@H]2NC(=O)[C@H]2NC(=O)Nc2ccc(Cl)cc2)cc1 (racemic) | 
 | 5.8 | CCc1cc(F)c([C@@H]2CNC(=O)[C@H]2NC(=O)Nc2ccc(F)cc2)c(F)c1 | 
 | 4.5 | COc1cc(F)c([C@@H]2CNC(=O)[C@H]2NC(=O)Nc2ccc(Cl)cn2)c(F)c1 | 
 | 4.6 | COc1ccc(C2CNC(=O)C2NC(=O)Nc2ccc(Cl)cc2)cc1 (single isomer, unassigned; (-)) | 
120 |  | COc1cc(F)c([C@@H]2CNC(=O)[C@H]2NC(=O)Nc2ccc(Cl)cc2)c(F)c1 | 
 | 1.9 | COc1cc(F)c([C@@H]2CNC(=O)[C@H]2NC(=O)Nc2ncc(Cl)s2)c(F)c1 | 
1000 | 0.078 | COc1cc(F)c([C@@H]2CNC(=O)[C@H]2NC(=O)Nc2ccc(C)c(O)c2)c(F)c1 | inhibition in vivo at 1 mg/kg [2]: 55%; IC50 (Cytochrome P450 3A4): > 20000 nM; EC50 [3]: 0.63 nM
 | 0.18 | COc1ccc([C@@H]2CNC(=O)[C@H]2NC(=O)Nc2ccc(Cl)cc2)cc1 (racemic) | 
 | 14 | CCOc1cc(F)c([C@@H]2CNC(=O)[C@H]2NC(=O)Nc2ccc(F)cc2)c(F)c1 | 
 | 990 | COc1ccc(CCNC(=O)Nc2ccc(Cl)cc2)cc1 | 
> 10000 | 12 | COc1ccc([C@@H]2NC(=O)[C@@H]2NC(=O)Nc2ccc(Cl)cc2)cc1 (racemic) | 
1200 |  | COc1cc(F)c([C@@H]2CNC(=O)[C@H]2NC(=O)Nc2ccc(Cl)s2)c(F)c1 | inhibition in vivo at 1 mg/kg [2]: 84%; IC50 (Cytochrome P450 3A4): 5600 nM; EC50 [3]: 1.4 nM
 | 4 | COc1ccc([C@@H]2CNC(=O)[C@H]2NC(=O)Nc2ccc(F)cc2)c(Cl)c1 | 
 | 0.092 | COc1ccc([C@@H]2CNC(=O)[C@H]2NC(=O)Nc2ccc(Cl)cc2)cc1 | 
1700 |  | COc1cc(F)c([C@@H]2CNC(=O)[C@H]2NC(=O)Nc2cccc(F)c2)c(F)c1 | 
350 |  | COc1cc(F)c([C@@H]2CNC(=O)[C@H]2NC(=O)Nc2ccc(C#N)cc2)c(F)c1 | 
 | 34 | COc1ccc([C@H]2CNC(=O)[C@@H]2NC(=O)Nc2ccc(Cl)cc2)cc1 | 
 | 6.8 | COc1ccc(CC(CO)NC(=O)Nc2ccc(Cl)cc2)cc1 (racemic) | 

SMILES | EC50 (fMet-Leu-Phe receptor) [nM] | EC50 [1] [nM] | further results
COc1ccc(CC(C)NC(=O)Nc2ccc(Cl)cc2)cc1 (racemic) |  | 23 | 
